Experimental data reported in ChEMBL document CHEMBL2010793, “Synthesis of novel 7-oxo and 7-hydroxy trifluoroallocolchicinoids with cytotoxic effect” (Bioorg Med Chem, 2012).

How the values were obtained:
KB [1] = assay: Cytotoxicity against human KB cells assessed as inhibition of cell proliferation at 10^-5 M after 72 hrs by MTS assay; type: functional; conditions: read-out: GI
In short: (§1)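 KB cells seeded at 650 cells/well in 200 µl medium, dosed 24 h later with compounds from DMSO (1% DMSO final; controls DMSO only). After 72 h, MTS added for 3 h at 37 °C, A490 read; inhibition from treated/control OD ratio. Single-concentration tests in triplicate with docetaxel 2.5 10^-10 M reference; IC50 runs in separate duplicate.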

Ovis aries = organism: Ovis aries; assay: Inhibition of sheep brain tubulin polymerization at 6.7 x 10^-5 M after 15 mins by turbidimetry analysis
In short: (§2)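 Microtubule protein from sheep brain, purified by two assembly/disassembly cycles (37 °C/0 °C) in 100 mM MES pH 6.6, 1 mM EGTA, 0.5 mM MgCl2. Compound with microtubule solution held 10 min at 37 °C then 5 min at 0 °C; polymerization followed by turbidity at 350 nm. Screened at 6.7 10^-5 M in triplicate, deoxypodophyllotoxin reference.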

KB [2] = assay: Cytotoxicity against human KB cells assessed as inhibition of cell proliferation at 10^-6 M after 72 hrs by MTS assay; type: functional; conditions: read-out: GI; in short: as §1
[3] = Inhibition of sheep brain tubulin polymerization after 15 mins by turbidimetry analysis; set-up: species or system Ovis aries; in short: as §2
KB [4] = assay: Cytotoxicity against human KB cells assessed as inhibition of cell proliferation after 72 hrs by MTS assay; type: functional, cell-based; in short: as §1
[5] = Inhibition of tubulin polymerization
In short: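 Sheep brain microtubule protein was purified by two assembly/disassembly cycles (37 °C/0 °C) in 100 mM MES pH 6.6, 1 mM EGTA, 0.5 mM MgCl2. Samples were incubated 10 min at 37 °C, then 5 min at 0 °C, and polymerization was read by turbidimetry at 350 nm. Compounds were tested at 6.7 10^-5 M in triplicate, with deoxypodophyllotoxin as reference.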

KB [6] = assay: Cytotoxicity against human KB cells; type: functional, cell-based
In short: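 KB cells seeded at 650 cells/well and dosed 24 h later with compounds in DMSO (1% final). Screened at 10^-5 and 10^-6 M in triplicate, with docetaxel 2.5 10^-10 M as reference. After 72 h, MTS was added for 3 h at 37 °C and A490 was read. Inhibition was derived from treated/control OD. IC50 was run in separate duplicate when inhibition exceeded 80% at 10^-5 M.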

Row | inhibition (Ovis aries) | IC50 [3] | Structure (SMILES) | inhibition of growth at 10 µM (KB [1]) | inhibition of growth at 1 µM (KB [2]) | IC50 (KB [4]) | IC50 [5] | IC50 (KB [6])
1 | 2% | – | COc1ccc2c(c1)C(NC(=O)C(F)(F)F)CC(O)c1cc(OC)c(OC)cc1-2 (mixture of isomers) | 9% | 0% | – | – | –
2 | 48% | 80 µM | COc1cc2c(c(OC)c1OC)-c1ccccc1C(NC(=O)C(F)(F)F)CC2=O (stereo unspecified) | 91% | 18% | 2.95 µM | – | –
3 | 29% | – | COc1cc2c(c(OC)c1OC)-c1ccc(O)cc1C(NC(=O)C(F)(F)F)CC2O (mixture of isomers) | 60% | 0% | – | – | –
4 | 18% | – | COc1ccc2c(c1)C(NC(=O)C(F)(F)F)CC(O)c1cc(OC)c(OC)c(OC)c1-2 (stereo unspecified) | 94% | 0% | 1.59 µM | – | –
5 | 24% | – | COc1cc2c(cc1OC)-c1ccc(O)cc1C(NC(=O)C(F)(F)F)CC2=O (stereo unspecified) | 40% | 0% | – | – | –
6 | 62% | 37 µM | COc1cc2c(c(OC)c1OC)-c1ccc(O)cc1C(NC(=O)C(F)(F)F)CC2=O (stereo unspecified) | 96% | 37% | 0.33 µM | – | –
7 | 89% | 12 µM | COc1ccc2c(c1)C(NC(=O)C(F)(F)F)CC(=O)c1cc(OC)c(OC)c(OC)c1-2 (racemic) | 96% | 98% | 0.045 µM | – | –
8 | 89% | 13 µM | COc1cc2c(c(OC)c1OC)-c1ccccc1C(NC(=O)C(F)(F)F)CC2O (mixture of isomers) | 8% | 0% | – | – | –

More lines, now with the values behind:

Row | Structure (SMILES) | inhibition (Ovis aries) | IC50 [3] | inhibition of growth at 10 µM (KB [1]) | inhibition of growth at 1 µM (KB [2]) | IC50 (KB [4]) | IC50 [5] | IC50 (KB [6])
9 | COc1cc2c(cc1OC)-c1ccccc1C(NC(=O)C(F)(F)F)CC2=O (stereo unspecified) | 12% | – | 92% | 0% | – | – | –
10 | COc1ccc(-c2ccc(OC)c3c2C(NC(=O)C(F)(F)F)CC3=O)c(OC)c1OC (stereo unspecified) | 33% | – | 97% | 0% | 1.25 µM | – | –
11 | COc1cc2c(cc1OC)C(O)CC(NC(=O)C(F)(F)F)c1cc(O)ccc1-2 (mixture of isomers) | 13% | – | 2% | 0% | – | – | –
12 | COc1ccc2c(c1)[C@@H](NC(C)=O)CCc1cc(OC)c(OC)c(OC)c1-2 | – | – | – | – | – | 0.7 µM | 0.019 µM
13 | COc1ccc2c(c1)C(NC(=O)C(F)(F)F)CC(=O)c1cc(OC)c(OC)cc1-2 (stereo unspecified) | 63% | 60 µM | 38% | 0% | – | – | –
14 | COc1cc([C@@H]2c3cc4c(cc3C[C@H]3COC(=O)[C@@H]32)OCO4)cc(OC)c1OC [DESOXYPODOPHYLLOTOXIN] | 100% | 3.2 µM | 100% | 100% | 0.003 µM | – | –
15 | COc1cc2c(cc1OC)[C@H](O)C[C@@H](NC(=O)C(F)(F)F)c1ccccc1-2 (racemic) | 23% | – | 9% | 0% | – | – | –
